Measured values published in publication PMC2952073 (Bioorganic & medicinal chemistry, 2010).
Blank lines part the entries; values can stand above or below the compound they belong to.

Key:
[1] = system: Gli1-mediated transcription (human full-length Gli1); assay: Gli-Luc reporter assay in C3H10T1/2 cells transfected with Gli1; format: cell-based; conditions: for inhibition of Gli1-mediated transcription (Gli-Luc), relative potency in words: Gli1-transfected C3H10T1/2 cells, 10 µM or 20 µM, 24 h
[2] = system: endogenous Gli in Rh30 cells; assay: Gli-mediated transcription reporter assay in Rh30 cells; format: cell-based
Method in brief: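 Rh30 cells seeded at 3×10^5 per dish in RPMI-1640 with 10% FBS (37 °C, 5% CO2); after 24 h (~70% confluence) transfected with GliLuc-BS (500 ng/mL) and pRL-CMV (2.5 ng/mL) using Fugene6. Replated into 96-well plates 6 h post-transfection; 18 h later exposed to test compound or DMSO for 24 h. Lysed cells read by dual luciferase as firefly/Renilla ratio.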

[3] = system: medulloblastoma; conditions: mouse model in which Ptch1 is inactivated; cited from earlier work
[4] = system: bone development; conditions: young mice; cited from earlier work
[5] = system: medulloblastoma; conditions: mouse model in which SuFu is inactivated; cited from earlier work
[6] = Microsomal stability assay; format: in vitro ADME; conditions: CD-1 female mouse liver microsomes, 37°C
[7] = system: Histone deacetylase (HDAC); assay: HDAC inhibition; format: biochemical; conditions: up to 40 µM; data not shown
[8] = system: Hh signal-mediated alkaline phosphatase; assay: Hh signal-mediated alkaline phosphatase induction in C3H10T1/2 cells; format: cell-based, mouse; conditions: osteoblastic differentiation marker
[9] = system: Gli1-target genes in Rh30 cells; assay: Real-time RT-PCR of Gli1-target genes in Rh30 cells; format: cell-based; conditions: 24 h after addition

IC50 ([1]; Homo sapiens, C3H 10T1/2, 24 h, read-out: IC50, Gli-Luc signal in Gli1-transfected C3H10T1/2 cells): ~20 µM
SMILES: CN(C)c1ccccc1CN1CCCN(Cc2ccccc2N(C)C)C1c1ccncc1 [GANT61, reference compound]

SMILES: COc1cc(OC)cc(C(=O)Nc2ccc(Cl)c(-c3nc4ccc(N(C)C)cc4[nH]3)c2)c1 [HhAntag]
Gli-Luc inhibition in Rh30 cells, in words ([2]; concentration as high as 40 µM): almost no Gli-Luc inhibition
effect on medulloblastoma [3]: eliminate medulloblastoma
effect on bone development [4]: permanent defects in bone development
efficacy [5]: not to be effective

time to complete consumption in mouse liver microsomes [6]: less than 1 h
HDAC inhibition [7]: do not inhibit
SMILES: CC(C(=O)NCCc1ccc(O)cc1)c1cccc(C(=O)c2ccccc2)c1 (stereo not shown) [compound 5]

time to complete consumption in mouse liver microsomes [6]: less than 1 h
HDAC inhibition [7]: do not inhibit
SMILES: CCCN(CCc1ccc(O)cc1)C(=O)C(C)c1cccc(C(=O)c2ccccc2)c1 (stereo not shown) [compound 6]

SMILES: CC(C(=O)NCCc1ccc2[nH]ccc2c1)c1cccc(C(=O)c2ccccc2)c1 (stereo not shown) [compound 20, N-(2-(1H-Indol-5-yl)ethyl)-2-(3-benzoylphenyl)propanamide]
inhibition of Gli1-mediated transcription (Gli-Luc), relative potency in words [1]: much weaker activity than 5

SMILES: CC(C(=O)NCc1ccc2[nH]ccc2c1)c1cccc(C(=O)c2ccccc2)c1 (stereo not shown) [compound 21, N-((1H-Indol-5-yl)methyl)-2-(3-benzoylphenyl)propanamide]
inhibition of Gli1-mediated transcription (Gli-Luc), relative potency in words [1]: higher activity than 20

SMILES: CC(C(=O)Nc1ccc2[nH]ccc2c1)c1cccc(C(=O)c2ccccc2)c1 (stereo not shown) [compound 22, 2-(3-Benzoylphenyl)-N-(1H-indol-5-yl)propanamide]
inhibition of Gli1-mediated transcription (Gli-Luc), relative potency in words [1]: higher activity than 20

stability in mouse liver microsomes, in words [6]: much more stable than 5 and 6
SMILES: CC(C(=O)Nc1ccc2cc[nH]c2c1)c1cccc(C(=O)c2ccccc2)c1 (stereo not shown) [compound 23, 2-(3-Benzoylphenyl)-N-(1H-indol-6-yl)propanamide]
inhibition of Gli1-mediated transcription (Gli-Luc), relative potency in words [1]: best among the tested analogs
Gli-Luc inhibition in Rh30 cells, in words ([2]; 10 µM or 20 µM, 24 h): inhibition with similar or slightly weaker potency
inhibitory effect in inducing Hh signal-mediated alkaline phosphatase [8]: much smaller than that of HhAntag

SMILES: CC(CNC(=O)Cc1ccc2[nH]ccc2c1)c1cccc(C(=O)c2ccccc2)c1 (stereo not shown) [compound 25, N-(2-(3-Benzoylphenyl)propyl)-2-(1H-indol-5-yl)acetamide]
inhibition of Gli1-mediated transcription (Gli-Luc), relative potency in words [1]: only weak activity

SMILES: CC(CNC(=O)c1cc2ccccc2[nH]1)c1cccc(C(=O)c2ccccc2)c1 (stereo not shown) [compound 28, N-(2-(3-Benzoylphenyl)propyl)-1H-indole-2-carboxamide]
inhibition of Gli1-mediated transcription (Gli-Luc), relative potency in words [1]: equipotent inhibitors

SMILES: CC(CNC(=O)c1c[nH]c2ccccc12)c1cccc(C(=O)c2ccccc2)c1 (stereo not shown) [compound 29, N-(2-(3-Benzoylphenyl)propyl)-1H-indole-3-carboxamide]
inhibition of Gli1-mediated transcription (Gli-Luc), relative potency in words [1]: equipotent inhibitors

SMILES: CC(CNC(=O)c1cccc2[nH]ccc12)c1cccc(C(=O)c2ccccc2)c1 (stereo not shown) [compound 30, N-(2-(3-Benzoylphenyl)propyl)-1H-indole-4-carboxamide]
inhibition of Gli1-mediated transcription (Gli-Luc), relative potency in words [1]: decreased the potency

SMILES: CC(CNC(=O)c1cccc2cc[nH]c12)c1cccc(C(=O)c2ccccc2)c1 (stereo not shown) [compound 31, N-(2-(3-Benzoylphenyl)propyl)-1H-indole-7-carboxamide]
inhibition of Gli1-mediated transcription (Gli-Luc), relative potency in words [1]: decreased the potency

SMILES: CC(C(=O)N(C)c1ccc2cc[nH]c2c1)c1cccc(C(=O)c2ccccc2)c1 (stereo not shown) [compound 32, 2-(3-Benzoylphenyl)-N-(1H-indol-6-yl)-N-methylpropanamide]
inhibition of Gli1-mediated transcription (Gli-Luc), relative potency in words [1]: Little improvement

stability in mouse liver microsomes, in words [6]: much more stable than 5 and 6
HDAC inhibition [7]: do not inhibit
SMILES: CCCN(C(=O)C(C)c1cccc(C(=O)c2ccccc2)c1)c1ccc2cc[nH]c2c1 (stereo not shown) [compound 33, 2-(3-Benzoylphenyl)-N-(1H-indol-6-yl)-N-propylpropanamide]
Gli-Luc inhibition in Rh30 cells, in words ([2]; 10 µM or 20 µM, 24 h): inhibition with similar or slightly weaker potency
expression of Gli1-target genes in Rh30 cells (RT-PCR) [9]: inhibits expression of Gli1-target genes
inhibitory effect in inducing Hh signal-mediated alkaline phosphatase [8]: much smaller than that of HhAntag

SMILES: CCCC(C)(C(=O)Nc1ccc2cc[nH]c2c1)c1cccc(C(=O)c2ccccc2)c1 (stereo not shown) [compound 40, 2-(3-Benzoylphenyl)-N-(1H-indol-6-yl)-2-methylpentanamide]
inhibition of Gli1-mediated transcription (Gli-Luc), relative potency in words [1]: did not increase potency

SMILES: CCCn1ccc2ccc(NC(=O)C(C)c3cccc(C(=O)c4ccccc4)c3)cc21 (stereo not shown) [compound 41, 2-(3-Benzoylphenyl)-N-(1-propyl-1H-indol-6-yl)propanamide]
inhibition of Gli1-mediated transcription (Gli-Luc), relative potency in words [1]: did not increase potency

HDAC inhibition [7]: do not inhibit
SMILES: CCCN(C(=O)C(C)c1cccc(C(=O)c2ccccc2)c1)c1ccc2[nH]ccc2c1 (stereo not shown) [compound 42, 2-(3-Benzoylphenyl)-N-(1H-indol-5-yl)-N-propylpropanamide]
Gli-Luc inhibition in Rh30 cells, in words ([2]; 10 µM or 20 µM, 24 h): inhibition with similar or slightly weaker potency
inhibitory effect in inducing Hh signal-mediated alkaline phosphatase [8]: much smaller than that of HhAntag

SMILES: CCCN(C(=O)C(C)c1cccc(C(=O)c2ccccc2)c1)c1cccc2[nH]ccc12 (stereo not shown) [compound 43, 2-(3-Benzoylphenyl)-N-(1H-indol-4-yl)-N-propylpropanamide]
inhibition of Gli1-mediated transcription (Gli-Luc), relative potency in words [1]: equipotent to 33

SMILES: CCCN(Cc1ccc2[nH]ccc2c1)C(=O)C(C)c1cccc(C(=O)c2ccccc2)c1 (stereo not shown) [compound 44, N-((1H-Indol-5-yl)methyl)-2-(3-benzoylphenyl)-N-propylpropanamide]
inhibition of Gli1-mediated transcription (Gli-Luc), relative potency in words [1]: weaker potency than 42
